Values after ≈ are worked out from the molar mass of the structure shown.
Columns and labels:
P388 [1] = experiment: Antitumor activity against mouse P388 cells xenografted CDF1 mouse at 75 mg/kg, iv administered on day 1 after 30 days relative to control; format: functional
How it was run: (§1)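 Female CDF1 mice, 6 weeks old, five per group, inoculated iv with P-388 leukemia cells (1 × 10^5 cells/body) on day 0; cells maintained by ip passage in DBA/2 mice. Single tail-vein injection on day 1 (0.1 mL per 10 g), vehicle 5% glucose or EtOH–Cremophore (1:1) diluted in 5% glucose. Followed 30 days; T/C (%) from median survival time, treated versus control.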

Mus musculus [2] = experiment: Toxicity against mouse P388 cells xenografted CDF1 mouse assessed as survival time at 150 mg/kg, iv; format: organism-based; parameters: dose 150 mg/kg, route intravenous; conditions: in vivo; how it was run: as §1
P388 [3] = experiment: Antitumor activity against mouse P388 cells xenografted CDF1 mouse at 50 mg/kg, iv administered on day 1 after 30 days relative to control; format: functional; how it was run: as §1
Mus musculus [4] = experiment: Toxicity against mouse P388 cells xenografted CDF1 mouse assessed as survival time at 75 mg/kg, iv; format: organism-based; parameters: dose 75 mg/kg, route intravenous; conditions: in vivo; how it was run: as §1
P388 [5] = experiment: Antitumor activity against mouse P388 cells xenografted CDF1 mouse at 150 mg/kg, iv administered on day 1 after 30 days relative to control; format: functional; how it was run: as §1
[6] = Dissociation constant, pKa of the compound; format: physicochemical
Mus musculus [7] = experiment: Toxicity in mouse P388 cells xenografted CDF1 mouse assessed as decrease in body weight at 150 mg/kg, iv administered on day 1 after 30 days; format: organism-based; parameters: dose 150 mg/kg, route intravenous; conditions: in vivo, 720 h
How it was run: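 Female CDF1 mice, 6 weeks old, five per group, given P-388 cells iv (1 × 10^5 cells/body) on day 0, then a single tail-vein dose on day 1 in 5% glucose or EtOH–Cremophore (1:1) diluted in 5% glucose. Body weight tracked against untreated controls, reported as mean with s.e.mean.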

Mus musculus [8] = experiment: Toxicity against mouse P388 cells xenografted CDF1 mouse assessed as survival time at 50 mg/kg, iv; format: organism-based; parameters: dose 50 mg/kg, route intravenous; conditions: in vivo; how it was run: as §1
HeLa = experiment: Growth inhibition of human HeLa S3 cells after 72 hrs; format: functional, cell-based
How it was run: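 HeLa S3 in Eagle's MEM with 10% calf serum and 60 µg/mL kanamycin, 37 °C, 5% CO2; seeded, grown 24 h, then exposed 72 h to compound diluted in 5% glucose at 0.01–10 µg/mL. Nuclei stained with methylene blue, cell number read at 660 nm; IC50 from growth rate relative to control.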

Mus musculus [9] = experiment: Toxicity against mouse P388 cells xenografted CDF1 mouse assessed as survival time at 6.25 mg/kg, iv; format: organism-based; parameters: dose 6.25 mg/kg, route intravenous; conditions: in vivo; how it was run: as §1
P388 [10] = experiment: Antitumor activity against mouse P388 cells xenografted CDF1 mouse at 25 mg/kg, iv administered on day 1 after 30 days relative to control; format: functional; how it was run: as §1
Mus musculus [11] = experiment: Toxicity against mouse P388 cells xenografted CDF1 mouse assessed as survival time at 25 mg/kg, iv; format: organism-based; parameters: dose 25 mg/kg, route intravenous; conditions: in vivo; how it was run: as §1
P388 [12] = experiment: Antitumor activity against mouse P388 cells xenografted CDF1 mouse at 6.25 mg/kg, iv administered on day 1 after 30 days relative to control; format: functional; how it was run: as §1
Mus musculus [13] = experiment: Toxicity against mouse P388 cells xenografted CDF1 mouse assessed as survival time at 12.5 mg/kg, iv; format: organism-based; parameters: dose 12.5 mg/kg, route intravenous; conditions: in vivo; how it was run: as §1
P388 [14] = experiment: Antitumor activity against mouse P388 cells xenografted CDF1 mouse at 12.5 mg/kg, iv administered on day 1 after 30 days relative to control; format: functional; how it was run: as §1

| SMILES | T/C (P388 [1]) [%] | MSD (Mus musculus [2]) [days] | T/C (P388 [3]) [%] | MSD (Mus musculus [4]) [days] | T/C (P388 [5]) [%] | pKa [6] | Activity (Mus musculus [7]) | MSD (Mus musculus [8]) [days] | IC50 (HeLa) [µg/mL] | MSD (Mus musculus [9]) [days] | T/C (P388 [10]) [%] | MSD (Mus musculus [11]) [days] | T/C (P388 [12]) [%] | MSD (Mus musculus [13]) [days] | T/C (P388 [14]) [%] |
| --- | --- | --- | --- | --- | --- | --- | --- | --- | --- | --- | --- | --- | --- | --- | --- |
| COc1ccc2c(c[n+](C)c3c4cc5c(cc4ccc23)OCO5)c1O.O.O.O=S(=O)([O-])O | 159 | 23.5 | 147 | 14.3 | 261 | 5.3 | Toxic | 13.2 | 0.08 | – | – | – | – | – | – |
| COc1ccc2c(c[n+](C)c3c4cc5c(cc4ccc23)OCO5)c1OC.[Cl-] [CHELERYTHRINE CHLORIDE] | – | – | – | – | – | – | – | – | 1.24 | 10 | 12 | 1.1 | 111 | 10 | 111 |
| COc1cc2c(ccc3c4cc(OC)c(OC)cc4c[n+](C)c23)cc1O.[Cl-] [FAGARONINE] | 14 | – | 102 | 1.3 | – | – | – | 9.5 | 0.39 | – | 102 | 9.5 | – | – | – |
| COc1c(O)ccc2c1c[n+](C)c1c3cc4c(cc3ccc21)OCO4.[Cl-] [FAGARIDINE HYDROCHLORIDE] | – | – | – | – | – | – | – | – | 3.99 | – | – | – | – | – | – |
| COc1cc2c[n+](C)c3c4cc5c(cc4ccc3c2cc1OC)OCO5.[Cl-] [NITIDINE CHLORIDE] | 46 | – | 102 | 4.3 | – | – | – | 9.5 | 0.05 | – | 108 | 10 | – | – | – |
| COc1ccc2c(c1O)CN(C)c1c-2ccc2cc3c(cc12)OCO3 | – | – | – | – | – | – | – | – | 16.2 (≈ 48.3 µM) | – | – | – | – | – | – |
| C[n+]1cc2c3c(ccc2c2ccc4cc5c(cc4c21)OCO5)OCO3.[Cl-] [SANGUINARIUM CHLORIDE] | – | – | 12 | – | – | – | – | 1.1 | 0.16 | – | 25 | 2.3 | – | 9.5 | 102 |

— ChEMBL document CHEMBL1144051, “Structural considerations of NK109, an antitumor benzo[c]phenanthridine alkaloid” (J Nat Prod, 1999)
